Measurements published in ChEMBL document CHEMBL1131233, “Synthesis and structure-activity relationships of bafilomycin A1 derivatives as inhibitors of vacuolar H+-ATPase” (J Med Chem, 1998).

Biological target: V-type proton ATPase subunit B, brain isoform (Bos taurus) (UniProt P31408)
Assay: Inhibition of V-ATPase-driven proton transport in membrane vesicles derived from bovine chromaffin granules (bCG); Potency ratio expressed as IC50 of compound/IC50 of baf A1
Procedure, shortened: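 Proton transport in bovine chromaffin granule inside-out vesicles, read by acridine orange (5 μM) fluorescence quench with 1 mM Na₂ATP, pH 7.4. IC50 from ≥3 duplicated doses by four-parameter logistic fit. Each IC50 is divided by the bafilomycin A₁ IC50 from the same experiment, to correct for membrane batch and protein level.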

Chain of V-type proton ATPase subunit B, brain isoform (Bos taurus) (P31408 whole entry, canonical isoform): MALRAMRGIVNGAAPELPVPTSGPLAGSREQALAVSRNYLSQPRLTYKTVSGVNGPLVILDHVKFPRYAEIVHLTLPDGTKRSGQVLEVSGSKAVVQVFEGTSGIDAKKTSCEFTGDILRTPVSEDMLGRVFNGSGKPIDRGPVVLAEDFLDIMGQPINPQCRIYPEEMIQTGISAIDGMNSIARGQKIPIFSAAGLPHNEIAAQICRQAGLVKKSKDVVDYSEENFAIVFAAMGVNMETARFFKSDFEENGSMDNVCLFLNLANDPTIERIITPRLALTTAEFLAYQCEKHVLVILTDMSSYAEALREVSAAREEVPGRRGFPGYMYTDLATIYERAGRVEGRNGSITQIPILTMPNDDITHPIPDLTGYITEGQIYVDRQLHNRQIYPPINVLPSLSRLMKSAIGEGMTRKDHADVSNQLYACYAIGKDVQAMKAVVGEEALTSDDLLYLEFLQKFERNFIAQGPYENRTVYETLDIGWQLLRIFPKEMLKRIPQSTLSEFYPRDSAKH

Compound	Potency ratio
CO/C1=C\C(C)=C\[C@@H](C)[C@@H](O)[C@@H](C)C/C(C)=C/C=C/[C@H](OC)[C@@H]([C@@H](C)[C@@H](O)[C@H](C)C(O)C[C@H](O)[C@H](C)C(O)C(C)C)OC1=O (some centres not stated)	8.2
CO/C1=C\C(C)=C\[C@@H](C)[C@@H](O)[C@@H](C)C/C(C)=C/C=C/[C@H](OC)[C@@H]([C@@H](C)[C@@H](O)[C@H](C)[C@@]2(O)C[C@@H](NC3CCCCC3)[C@H](C)[C@@H](C(C)C)O2)OC1=O	9.2
CO/C1=C\C(C)=C\[C@@H](C)[C@@H](O)[C@@H](C)C/C(C)=C/C=C/[C@H](OC)[C@@H]([C@@H](C)[C@@H](O)[C@H](C)C(=O)/C=C/[C@H](C)C(O)C(C)C)OC1=O (some centres not stated)	15
COC1/C=C(\C)C[C@@H](C)[C@@H](O)[C@@H](C)CC(C)/C=C/CC(OC)[C@@H]([C@@H](C)[C@@H](O)[C@H](C)[C@@]2(O)C[C@@H](O)[C@H](C)[C@@H](C(C)C)O2)OC1=O (some centres not stated)	2110
CO/C1=C\C(C)=C\C(C)C(=O)[C@@H](C)C/C(C)=C/C=C/C(OC)[C@@H]([C@@H](C)C(=O)[C@H](C)C2=CC(=O)[C@H](C)[C@@H](C(C)C)O2)OC1=O (some centres not stated)	3050
CO/C1=C\C(C)=C\[C@@H](C)[C@@H](O)[C@@H](C)C/C(C)=C/C=C/[C@H](OC)[C@@H]([C@@H](C)[C@@H](O)[C@H](C)[C@@]2(O)C[C@@H](O)[C@H](C)[C@@H](C(C)C)O2)OC1=O	1
COC(=O)/C(=C/C(C)=C/[C@@H](C)[C@@H](O)[C@@H](C)C/C(C)=C/C=C/[C@H](OC)[C@H](O)[C@@H](C)[C@@H](O)[C@H](C)[C@@]1(O)C[C@@H](O)[C@H](C)[C@@H](C(C)C)O1)OC	330
CCO[C@@H]1C[C@](O)([C@@H](C)[C@H](O)[C@H](C)[C@H]2OC(=O)/C(OC)=C/C(C)=C/[C@@H](C)[C@@H](O)[C@@H](C)C/C(C)=C/C=C/[C@@H]2OC)O[C@H](C(C)C)[C@H]1C	1.2
CCCO[C@@H]1C[C@](OC)([C@@H](C)[C@H](O)[C@H](C)[C@H]2OC(=O)/C(OC)=C/C(C)=C/[C@@H](C)[C@@H](O)[C@@H](C)C/C(C)=C/C=C/[C@@H]2OC)O[C@H](C(C)C)[C@H]1C	5
CO/C1=C\C(C)=C\[C@@H](C)C(=O)[C@@H](C)C/C(C)=C/C=C/[C@H](OC)[C@@H]([C@@H](C)[C@@H](O)[C@H](C)[C@@]2(O)C[C@@H](O)[C@H](C)[C@@H](C(C)C)O2)OC1=O	32
C/C=C/CC(O)[C@@H](C)[C@H](O)[C@H](C)[C@H]1OC(=O)/C(OC)=C/C(C)=C/[C@@H](C)[C@@H](O)[C@@H](C)C/C(C)=C/C=C/[C@@H]1OC (some centres not stated)	2.6
CO/C1=C\C(C)=C\[C@@H](C)[C@@H](O)[C@@H](C)C/C(C)=C/C=C/[C@H](OC)[C@@H]([C@@H](C)[C@@H](O)[C@H](C)[C@@]2(O)C[C@@H](OC)[C@H](C)[C@@H](C(C)C)O2)OC1=O	1.2
CO/C1=C\C(C)=C\[C@@H](C)[C@@H](O)[C@@H](C)C/C(C)=C/C=C/[C@H](OC)[C@@H]([C@@H](C)[C@@H](O)[C@H](C)[C@@]2(OC)C[C@@H](O)[C@H](C)[C@@H](C(C)C)O2)OC1=O	1.4
CO/C1=C\C(C)=C\[C@@H](C)[C@@H](O)[C@@H](C)C/C(C)=C/C=C/[C@H](OC)[C@@H]([C@@H](C)[C@@H](O)[C@H](C)[C@@]2(O)C[C@@H](N3CCCCC3)[C@H](C)[C@@H](C(C)C)O2)OC1=O	6.7
CO/C1=C\C(C)=C\[C@@H](C)C(=O)[C@@H](C)C/C(C)=C/C=C/[C@H](OC)[C@@H]([C@@H](C)[C@@H](O)[C@H](C)[C@@]2(O)CC(=O)[C@H](C)[C@@H](C(C)C)O2)OC1=O	112
CO/C1=C\C(C)=C\[C@@H](C)[C@@H](O)[C@@H](C)C/C(C)=C/C=C/[C@H](OC)[C@@H]([C@@H](C)[C@@H](O)[C@H](C)[C@@]2(O)CC(=O)[C@H](C)[C@@H](C(C)C)O2)OC1=O	2.2
C/C=C/CC(=O)[C@@H](C)[C@H](O)[C@H](C)[C@H]1OC(=O)/C(OC)=C/C(C)=C/[C@@H](C)[C@@H](O)[C@@H](C)C/C(C)=C/C=C/[C@@H]1OC	21
